Converted amounts (≈) assume the structure as drawn. The source made the active and inactive calls. The calls are words filed in the database; no cut-off is given here.
Each molecule was assayed on Human rhinovirus sp. (assay: In vitro concentration required to inhibit 80 percent of human rhinovirus 15 serotypes was determined by TCID50 assay;c= inactive against majority of serotypes).
Assay type: functional, organism-based
Outline: (§1)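 HeLa monolayers were infected with a virus dilution giving 80-100% CPE in 3 days without drug. Compound was serially diluted in 10 2-fold steps onto the infected cells and incubated 3 days at 33 °C in 2.5% CO2. Cells were fixed with 5% glutaraldehyde and stained with 0.25% crystal violet.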

MIC80	Structure (SMILES)
inactive	Cc1cc(CCCOc2c(C)cc(-c3noc(O)n3)cc2C)on1
inactive	Cc1cc(CCCOc2c(C)cc(-c3noc(C(C)O)n3)cc2C)on1 (centres undefined)
inactive	Cc1cc(CCCOc2c(C)cc(-c3ncon3)cc2C)on1

What follows are molecules tested on Human rhinovirus sp. (assay: In vitro concentration required to inhibit 80 percent of human rhinovirus 15 serotypes was determined by TCID50 assay;c inactive against majority of serotypes).
Assay type: functional, organism-based
Outline: as §1

MIC80	Structure (SMILES)
inactive	Cc1cc(CCCOc2c(C)cc(-c3noc(S)n3)cc2C)on1
inactive	Cc1cc(CCCOc2c(C)cc(-c3noc(N)n3)cc2C)on1
inactive	CC(=O)Nc1nc(-c2cc(C)c(OCCCc3cc(C)no3)c(C)c2)no1

The molecules below were run on Human rhinovirus sp. (assay: In vitro concentration required to inhibit 80 percent of human rhinovirus 54 serotypes was determined by TCID50 assay).
Assay type: functional

Structure (SMILES)	MIC80
CCc1cc(CCCOc2c(Cl)cc(-c3noc(C)n3)cc2Cl)on1	0.23 µM (≈ 0.0879 µg/mL)
Cc1cc(CCCOc2c(Cl)cc(-c3noc(C)n3)cc2Cl)on1	0.3 µM (≈ 0.11 µg/mL)
COCc1cc(CCCOc2c(Cl)cc(-c3noc(C)n3)cc2Cl)on1	0.19 µM (≈ 0.0757 µg/mL)

The remaining lines, values ahead:

MIC80	Structure (SMILES)
0.45 µM (≈ 0.161 µg/mL)	COCc1cc(CCCOc2c(C)cc(-c3noc(C)n3)cc2C)on1
0.3 µM (≈ 0.0982 µg/mL)	Cc1cc(CCCOc2c(C)cc(-c3noc(C)n3)cc2C)on1
0.26 µM (≈ 0.0924 µg/mL)	CCCc1cc(CCCOc2c(C)cc(-c3noc(C)n3)cc2C)on1

The molecules below were run on Human rhinovirus sp. (assay: In vitro concentration required to inhibit 80 percent of human rhinovirus 15 serotypes was determined by TCID50 assay).
Assay type: functional
Outline: as §1

Structure (SMILES)	MIC80
Cc1cc(CCCOc2c(C)cc(-c3nc(C)no3)cc2C)on1	0.73 µM (≈ 0.239 µg/mL)
CCCc1nc(-c2cc(C)c(OCCCc3cc(C)no3)c(C)c2)no1	0.79 µM (≈ 0.281 µg/mL)
CCc1cc(CCCOc2c(Cl)cc(-c3noc(C)n3)cc2Cl)on1	0.22 µM (≈ 0.0841 µg/mL)
COCc1nc(-c2cc(C)c(OCCCc3cc(C)no3)c(C)c2)no1	0.43 µM (≈ 0.154 µg/mL)
CCc1nc(-c2cc(C)c(OCCCc3cc(COC)no3)c(C)c2)no1	0.21 µM (≈ 0.078 µg/mL)
Cc1cc(CCCOc2c(Cl)cc(-c3noc(C)n3)cc2Cl)on1	0.19 µM (≈ 0.07 µg/mL)
Cc1cc(CCCOc2c(C)cc(-c3nnc(C)o3)cc2C)on1	3.7 µM (≈ 1.21 µg/mL)
COc1nc(-c2cc(C)c(OCCCc3cc(C)no3)c(C)c2)no1	0.39 µM (≈ 0.134 µg/mL)
CCc1cc(CCCOc2c(C)cc(-c3ncon3)cc2C)on1	3.2 µM (≈ 1.05 µg/mL)
COCc1cc(CCCOc2c(Cl)cc(-c3noc(C)n3)cc2Cl)on1	0.18 µM (≈ 0.0717 µg/mL)
Cc1cc(CCCOc2c(C)cc(-c3noc(CO)n3)cc2C)on1	3.6 µM (≈ 1.24 µg/mL)
CNc1nc(-c2cc(C)c(OCCCc3cc(C)no3)c(C)c2)no1	0.95 µM (≈ 0.325 µg/mL)
CCc1nc(-c2cc(C)c(OCCCc3cc(C)no3)c(C)c2)no1	0.32 µM (≈ 0.109 µg/mL)
Cc1cc(CCCOc2c(C)cc(-c3noc(C4CC4)n3)cc2C)on1	0.54 µM (≈ 0.191 µg/mL)
Cc1cc(CCCOc2c(C)cc(-c3noc(C(C)C)n3)cc2C)on1	0.93 µM (≈ 0.331 µg/mL)
Cc1cc(CCCOc2c(C)cc(-c3noc(N(C)C)n3)cc2C)on1	0.8 µM (≈ 0.285 µg/mL)
Cc1cc(CCCOc2c(C)cc(-c3nnn(C)n3)cc2C)on1	0.71 µM (≈ 0.232 µg/mL)
CCOc1nc(-c2cc(C)c(OCCCc3cc(C)no3)c(C)c2)no1	0.23 µM (≈ 0.0822 µg/mL)
Cc1cc(CCCCCOc2c(Cl)cc(C3=NCCO3)cc2Cl)on1 [WIN-54954]	0.9 µM (≈ 0.345 µg/mL)

The remaining lines, values ahead:

MIC80	Structure (SMILES)
0.77 µM (≈ 0.312 µg/mL)	Cc1nc(-c2cc(C)c(OCCCc3cc(CS(C)(=O)=O)no3)c(C)c2)no1
1.5 µM (≈ 0.536 µg/mL)	Cc1nc(-c2cc(C)c(OCCCc3cc(CCO)no3)c(C)c2)no1
0.22 µM (≈ 0.0786 µg/mL)	COCc1cc(CCCOc2c(C)cc(-c3noc(C)n3)cc2C)on1
0.26 µM (≈ 0.0888 µg/mL)	CCc1cc(CCCOc2c(C)cc(-c3noc(C)n3)cc2C)on1
1 µM (≈ 0.389 µg/mL)	Cc1nc(-c2cc(C)c(OCCCc3cc(C[S+](C)[O-])no3)c(C)c2)no1 (centres undefined)
0.26 µM (≈ 0.0851 µg/mL)	Cc1cc(CCCOc2c(C)cc(-c3noc(C)n3)cc2C)on1
0.21 µM (≈ 0.0746 µg/mL)	CCCc1cc(CCCOc2c(C)cc(-c3noc(C)n3)cc2C)on1
0.32 µM (≈ 0.12 µg/mL)	CSCc1cc(CCCOc2c(C)cc(-c3noc(C)n3)cc2C)on1
0.24 µM (≈ 0.0891 µg/mL)	COCCc1cc(CCCOc2c(C)cc(-c3noc(C)n3)cc2C)on1
0.4 µM (≈ 0.142 µg/mL)	CCc1cc(CCCOc2c(C)cc(-c3noc(CC)n3)cc2C)on1
0.2 µM (≈ 0.0707 µg/mL)	Cc1nc(-c2cc(C)c(OCCCc3cc(C4CC4)no3)c(C)c2)no1
0.73 µM (≈ 0.251 µg/mL)	Cc1nc(-c2cc(C)c(OCCCc3cc(CO)no3)c(C)c2)no1
0.19 µM (≈ 0.0706 µg/mL)	CCOCc1cc(CCCOc2c(C)cc(-c3noc(C)n3)cc2C)on1
